The values that follow come from ChEMBL document CHEMBL3233004, “Analogue-based design, synthesis and biological evaluation of 3-substituted-(methylenehydrazono)indolin-2-ones as anticancer agents” (Eur J Med Chem, 2014).

SMILES strings stand for the structures.

Assay [1] relates to MCF7. Put plainly: Cytotoxicity against human MCF7 cells assessed as surviving fraction at 10 uM after 48 hrs by SRB assay relative to control. Format: functional. The method, boiled down:
(§1)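 MCF-7 cells (ATCC) grown in DMEM with 10% heat-inactivated fetal calf serum. Seeded at 10⁴ cells/well and left 24 h to attach. Compounds dissolved in DMSO and diluted with saline, then given to the monolayer for 48 h at 37 °C under 5% CO₂. Cells fixed, stained 30 min with 0.4% SRB in 1% acetic acid, washed four times with 1% acetic acid, and bound dye recovered in Tris-EDTA. Colour read on an ELISA reader.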
In general terms: Sulforhodamine B stains cellular protein and so reports cell mass.

In assay [2] the test system is MCF7. Put plainly: Cytotoxicity against human MCF7 cells assessed as surviving fraction at 25 uM after 48 hrs by SRB assay relative to control. The assay is classed as functional. In outline: as §1
For assay [3], the system named is MCF7. Put plainly: Cytotoxicity against human MCF7 cells assessed as surviving fraction at 50 uM after 48 hrs by SRB assay relative to control. The assay is classed as functional. The method, boiled down:
as §1

The subject of assay [4] is MCF7. Description: Cytotoxicity against human MCF7 cells assessed as surviving fraction at 100 uM after 48 hrs by SRB assay relative to control. Format: functional. The method, boiled down: as §1
The subject of assay [5] is MCF7. Put plainly: Cytotoxicity against human MCF7 cells assessed as surviving fraction after 48 hrs by SRB assay. Conditions: MCF7, 48 h. Format: functional, cell-based. In outline:
as §1

In general, IC50 refers to the midpoint of a concentration-inhibition curve.

For `O=C1Nc2ccc(F)cc2/C1=N/N=C/c1ccco1`, the Ratio is given as 0.667 in assay [1], 0.429 in assay [2], 0.335 in assay [3] and 0.257 in assay [4]. Also, the IC50 in assay [5] came to 20.3 µM.
In the same order, the values of `O=C1Nc2ccc(Cl)cc2/C1=N/N=C/c1cccs1` are 0.619, 0.31, 0.204, 0.194 and 15.3 µM.
In the same order, the values of `O=C1Nc2ccc(Cl)cc2/C1=N/N=C/c1ccco1` are 0.384, 0.274, 0.259, 0.231 and 7.75 µM.
For `Cc1ccc2c(c1)/C(=N/N=C/c1ccco1)C(=O)N2`, in that order: 0.436, 0.213, 0.195, 0.102 and 8.75 µM.
For `O=C1Nc2ccccc2/C1=N/N=C/c1ccc[nH]1`, the Ratio in assay [1] was 0.465; in assay [2], 0.328; in assay [3] it was 0.395; in assay [4], 0.357. In addition, in assay [5], the IC50 is 6.25 µM.
As to `O=C1Nc2ccc(F)cc2/C1=N/N=C/c1ccc[nH]1`, the Ratio in assay [1] was 0.671; in assay [2] it was 0.274; in assay [3], 0.456; in assay [4], 0.528. The IC50 in assay [5] worked out at 10.8 µM.
For `O=C1Nc2ccccc2/C1=N/N=C/c1cccs1`, in that order: 0.352, 0.602, 0.522, 0.546 and 8.25 µM.
In the same order, the values of `Cc1ccc2c(c1)/C(=N/N=C/c1cccs1)C(=O)N2` are 0.227, 0.132, 0.099, 0.137 and 6.75 µM.
For `O=C1Nc2ccc(F)cc2/C1=N/N=C/c1cccs1`, in that order: 0.616, 0.505, 0.331, 0.308 and 25.8 µM.
For the compound `O=C1Nc2ccc(Cl)cc2/C1=N/N=C/c1ccc[nH]1`, the Ratio in assay [1] was 0.51; in assay [2] it was 0.392; in assay [3] it was 0.238; in assay [4], 0.259. In addition, the IC50 in assay [5] was 11.8 µM.
In the same order, the values of `COc1cccc2c1C(=O)c1c(O)c3c(c(O)c1C2=O)C[C@@](O)(C(=O)CO)C[C@@H]3O[C@H]1C[C@H](N)[C@H](O)[C@H](C)O1` [DOXORUBICIN] are 0.257, 0.158, 0.098, 0.125 and 6.1 µM.
In the case of `Cc1ccc2c(c1)/C(=N/N=C/c1ccc[nH]1)C(=O)N2`, the Ratio came to 0.473 in assay [1], 0.351 in assay [2], 0.221 in assay [3] and 0.206 in assay [4]. The 50% inhibitory concentration (IC50) in assay [5] amounted to 9.25 µM.
As to `O=C1Nc2ccccc2/C1=N/N=C/c1ccco1`, the Ratio in assay [1] was determined as 0.637; in assay [2], 0.306; in assay [3], 0.158; in assay [4], 0.333. For the same compound, the IC50 in assay [5] was 15.8 µM.
